Data on eleven compounds can be found in PubChem BioAssay.

A short description of test [1]: inhibitors of TNFa-induced NFkB p65 translocation, primary screen, imaging, HUVEC, MLSMR starter and 10KST1 sets (AID 438;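 active = inhibition above 20% together with a positive visual image hit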;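 note: compound added about 3h40 before a 20 min TNFalpha stimulation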;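 for inhibition: signal is the nuclear over cytoplasmic p65 intensity ratio per well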). The note with it: HUVEC TNFa-induced p65 nuclear translocation; cell count: measured here: nuclei count (cytotoxicity indicator), at 2.08 µM; inhibition: at 2 µM, stronger effect = higher value, 0% TNFa-plus-vehicle, 100% no-TNFa wells.
A short description of test [2]: inhibitors of E-selectin induction by TNFa, primary screen, imaging, HUVEC, immunofluorescence, MLSMR starter and 10KST1 sets (AID 487).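 For inhibition: signal is fraction of cell area covered by stained E-selectin grains.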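 For nuclei count: 100% = median nuclei count of all wells on the same plate.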 The note with it: HUVEC TNFalpha-induced E-selectin immunofluorescence imaging, at 2 µM; inhibition: stronger effect = higher value; nuclei count: measured here: cell number, toxicity.
The nature of test [3]: DUSP6 inhibitors restoring Erk phosphorylation by chemical complementation, primary imaging in DUSP6-transfected HeLa (AID 609;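 active = compounds giving at least 50% inhibition in the cell-based MKP-3 phosphatase rescue imaging test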;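 for inhibition: phospho-Erk level distribution per well compared with pooled transfected vehicle control wells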). As to conditions: HeLa MKP-3 transfected, phospho-Erk imaging KS statistic, at 10 µM, cells stimulated with TPA for 15 min.
The target of test [4] is Dual specificity protein phosphatase 6 (Homo sapiens) (UniProt Q16828). Described as above. As to conditions: HeLa MKP-3 transfected, phospho-Erk imaging KS statistic; at 10 µM; stronger effect = higher value; cells stimulated with TPA for 15 min.
Sequence of Dual specificity protein phosphatase 6 (Homo sapiens) (Q16828 whole entry, looked up): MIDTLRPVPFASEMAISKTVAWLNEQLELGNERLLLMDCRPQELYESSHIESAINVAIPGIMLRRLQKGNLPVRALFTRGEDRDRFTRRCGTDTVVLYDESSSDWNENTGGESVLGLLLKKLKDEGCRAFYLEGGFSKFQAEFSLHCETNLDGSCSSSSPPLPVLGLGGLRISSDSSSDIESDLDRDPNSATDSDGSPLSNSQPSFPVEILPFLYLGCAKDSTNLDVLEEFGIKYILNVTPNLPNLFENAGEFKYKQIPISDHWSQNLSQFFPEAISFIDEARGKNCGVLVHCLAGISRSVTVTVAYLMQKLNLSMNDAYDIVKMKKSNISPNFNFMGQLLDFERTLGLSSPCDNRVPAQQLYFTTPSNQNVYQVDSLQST
For test [5], the target named is Voltage-gated potassium channel subunit beta-2 (Rattus norvegicus) (UniProt P62483). As to the kind of experiment: KvBeta enzyme negative modulators, primary screen, biochemical, NADPH fluorescence (AID 622;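 active = fluorescence slope higher than the sample average by over 3 SD, cut at about -0.22 in these data, passing the limit was not always enough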;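 note: slope of raw intensity against log time taken from 70 to 1610 s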). As to conditions: recombinant KvBeta, 4-cyanobenzaldehyde reduction, at 10 µM, stronger effect = higher value.
Sequence of Voltage-gated potassium channel subunit beta-2 (Rattus norvegicus) (P62483 whole entry, looked up): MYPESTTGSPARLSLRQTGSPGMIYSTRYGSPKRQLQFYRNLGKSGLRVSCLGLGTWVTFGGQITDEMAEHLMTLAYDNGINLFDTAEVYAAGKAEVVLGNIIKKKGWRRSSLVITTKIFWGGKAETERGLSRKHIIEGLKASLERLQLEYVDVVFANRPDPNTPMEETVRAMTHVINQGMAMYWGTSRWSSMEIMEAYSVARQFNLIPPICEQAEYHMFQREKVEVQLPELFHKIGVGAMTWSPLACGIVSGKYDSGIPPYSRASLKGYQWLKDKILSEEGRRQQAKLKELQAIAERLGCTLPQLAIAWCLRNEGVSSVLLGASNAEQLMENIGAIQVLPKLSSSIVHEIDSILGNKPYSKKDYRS
Test [6] has the same target. As to the kind of experiment: KvBeta positive modulators, primary screen, biochemical, NADPH fluorescence (AID 623;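 active = NADPH fluorescence slope more negative than the mean of all samples by about 3 SD, 99.7% confidence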;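 note: fluorescence intensity change per second fitted from 20 to 320 s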). The note with it: Recombinant KvBeta, NADPH fluorescence decrease slope, 10 min; at 10 µM; stronger effect = lower value.
The target of test [7] is Muscarinic acetylcholine receptor M4 (Homo sapiens) (UniProt P08173). As to the kind of experiment: compounds altering M4/GIRK thallium flux, either direction, primary screen, M4 allosteric agonist project, cell-based, HEK293 M4/GIRK, BTC-AM (AID 625;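 active = fluorescence slope after compound addition differing from the mean of all tested samples at 99.7% confidence, mostly higher but some lower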;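 note: thallium influx through GIRK channels coupled to M4 in HEK293 cells with BTC-AM dye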). As to conditions: at 10 µM, actives lie on both sides. Put shortly:
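assay system = HEK293 cells with M4 receptor and GIRK channels | medium = pH 7.3 thallium assay buffer | doses = 10 µM final, single point | timing = cells overnight at 37 °C, BTC-AM loading 1 h, reads 2 min total | signal = BTC-AM fluorescence, 1 Hz kinetic reads | read-out = post-addition slope, 15–24 s, of baseline-normalized fluorescence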

Test [8] in a line: inhibitors of larval lipid processing in zebrafish, primary screen, whole organism, PED6 fluorescence, gall bladder and intestine (AID 686;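 active = a full or partial loss of lipid-probe fluorescence in the fish gall bladder, intestine or both, judged by eye; inactive = no fluorescence loss, or compound toxic to the fish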;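 note: larvae 5 to 7 days old with five fish per well; signal comes from phospholipase A2 cleavage of quenched PED6 carried via bile; overnight exposure to compound and PED6 before scoring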). As to conditions: Zebrafish larvae PED6 lipid processing, fluorescence scoring; screened at 20 µM (by protocol). Put shortly:
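Also added: quenched phospholipase substrate PED6, 100 nM final, ingested by larvae; System: zebrafish larvae, 5-7 d; Quantity: 5 larvae per well; Compound: 20 µM single dose; Schedule: overnight compound and PED6 incubation; Read-out: visual per-well fluorescence inhibition score; Measured by: By-eye fluorescence microscopy; Medium: E3.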

Test [9] is described as follows: inhibitors of Chlamydomonas gravitaxis, primary screen, whole organism, Chlamydomonas reinhardtii, WT vs cilia-less mutant, absorbance, 96-well (AID 463189;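 active = inhibition at or above 50% relative to wild type and mutant plate controls; inactive = inhibition below 50%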;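 note: 0% = wild type cc124 cells in DMSO and 100% = ciliumless bld1 mutant cells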). The note with it: OD600 absorbance, 2 days, at 10 µM, stronger effect = higher value.
Setting [10] is: measured here: cell density z-score.
The mark [11] stands for this setting: measured here: nuclear c-Myc green intensity z-score.
Setting [12] is: measured here: nuclear pErk red intensity z-score, stronger effect = higher value.

SMILES strings stand for the structures. Active and inactive are the calls of the source.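 Rule for the calls, unless noted: active = visually confirmed hit in the image check and inhibition above 20%; inconclusive = visually confirmed hit but inhibition not above 20%; inactive = no visual hit in the image check.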

Sequence of Muscarinic acetylcholine receptor M4 (Homo sapiens) (P08173 whole entry, looked up): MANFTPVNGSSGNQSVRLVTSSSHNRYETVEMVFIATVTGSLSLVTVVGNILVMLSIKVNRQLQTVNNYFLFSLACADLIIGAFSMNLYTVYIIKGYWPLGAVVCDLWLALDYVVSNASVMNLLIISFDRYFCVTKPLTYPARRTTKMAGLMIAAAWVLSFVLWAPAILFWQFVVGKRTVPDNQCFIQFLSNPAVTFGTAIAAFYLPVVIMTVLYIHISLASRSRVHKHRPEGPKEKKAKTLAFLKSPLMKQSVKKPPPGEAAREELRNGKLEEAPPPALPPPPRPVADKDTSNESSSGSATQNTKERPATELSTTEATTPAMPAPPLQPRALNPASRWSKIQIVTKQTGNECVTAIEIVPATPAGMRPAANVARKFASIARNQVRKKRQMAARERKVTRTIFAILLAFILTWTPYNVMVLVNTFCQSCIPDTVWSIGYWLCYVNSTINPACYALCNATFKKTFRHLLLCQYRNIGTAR

Take `O=C(NCCC1=CCCCC1)c1ccc(=O)oc1`: the cell count in test [1] was determined as 670. Further, the inhibition (usually the change of the read-out against control, counted positive when it falls) in test [1] was -1.4% (inactive); in [2], 33.5% (inactive); in test [4], -2.29% (inactive); in [9], 20.7% (inactive). The compound also had a nuclei count in test [2] of 163%. Moreover, the z-score was -0.394 in test [3] (setting [10]), -0.165 in test [3] (setting [11]) and 0.265 in test [3] (setting [12]). Also, the fluorescence slope in [5] is -0.448 (inactive); in test [7] it was 0.00522 (inactive). The NADPH fluorescence slope in test [6] was -0.000197 (inactive). The result in test [8] was inactive.

As to `c1ccc2c(c1)[nH]c1c(N3CCN(C4CCCCC4)CC3)ncnc12`, in [1], the cell count turned out to be 601. Besides, the inhibition in test [1] was -21% (inactive); in [2], -59.2% (inactive); in test [4], 27.4% (inactive); in test [9], 18.4% (inactive). The compound also yielded a nuclei count in test [2] of 172%. The z-score in [3] (setting [10]) is 0.663; in [3] (setting [11]), -1.44; in test [3] (setting [12]), -1.01. The figures for the fluorescence slope in test [5] and in test [7] were -0.169 (inactive) and 0.00557 (inactive), respectively. In addition, the NADPH fluorescence slope in [6] was -1.6e-05 (inactive). Further, the compound was classed as inactive in test [8].

Turning to `C/C(NC(=O)c1ccccc1F)=C1\C(=O)C[C@@H]2[C@H]1C2(C)C`, the cell count in test [1] worked out at 697. Also, the inhibition in test [1] was -13.5% (inactive); in test [2] it was -170% (inactive); in test [4], -2.47% (inactive); in test [9], 24.1% (inactive). Further, in [2], the nuclei count worked out at 187%. The z-score in test [3] (setting [10]) was -0.142; in test [3] (setting [11]), 0.763; in test [3] (setting [12]), -0.13. Also, the values for the fluorescence slope in test [5] and in [7] were -0.483 (inactive) and 0.00606 (inactive), respectively. The NADPH fluorescence slope in test [6] is -0.000131 (inactive). In addition, in [8], the call was inactive.

On to `CSc1nc2[nH]c3c(c2c2ncnn12)CCCC3`, for which the cell count in test [1] was determined as 547. Further, the inhibition in [1] is -3.6% (inactive); in test [2], 37.3% (inactive); in test [4], 1.98% (inactive); in [9], 44.1% (inactive). The compound further yielded a nuclei count in test [2] of 171%. The z-score in [3] (setting [10]) was -0.205; in [3] (setting [11]), -0.317; in test [3] (setting [12]), -0.0331. Also, the fluorescence slope in test [5] is -0.379 (inactive); in [7], 0.00321 (inactive). The NADPH fluorescence slope in test [6] is -4.9e-05 (inactive). Besides, the call in test [8] was inactive.

With `CCOC(=O)c1cnn2c1[nH]c(=O)c1ccccc12`, the cell count in [1] came out at 560. Further, the inhibition is -6.1% (inactive) in test [1], -143% (inactive) in test [2], 17.8% (inactive) in test [4] and 24.1% (inactive) in [9]. This compound also registered a nuclei count in test [2] of 165%. For the same compound, the values for the z-score in [3] (setting [10]), in [3] (setting [11]) and in test [3] (setting [12]) were 0.0185, 1.83 and -0.274, respectively. The values for the fluorescence slope in [5] and in [7] were -0.378 (inactive) and 0.0106 (active), respectively. Moreover, the NADPH fluorescence slope in test [6] is -4.5e-05 (inactive). Further, the outcome in test [8] was inactive.

In the case of `Cn1c(=O)[nH]c2cc(Cl)cnc21`, in [1], the cell count stood at 378. The inhibition was -14% (inactive) in test [1], -133% (inactive) in test [2], 3.42% (inactive) in [4] and 9.47% (inactive) in [9]. The nuclei count in [2] is 108%. For the same compound, the z-score in test [3] (setting [10]) is 0.823; in test [3] (setting [11]), -0.334; in test [3] (setting [12]), -1.3. The values for the fluorescence slope in [5] and in [7] were -0.492 (inactive) and 0.00408 (inactive), respectively. Also, the NADPH fluorescence slope in test [6] was -3.9e-05 (inactive). The call in [8] was inactive.

As to `CCOc1ccc(C2=Nn3c(nnc3-c3ccccc3OC)SC2)cc1`, in test [1], the cell count was 409. Further, the inhibition was 35.7% (active) in test [1], -453% (inactive) in test [2], 4.25% (inactive) in test [4] and -11.5% (inactive) in test [9]. Besides, the nuclei count in test [2] turned out to be 82.2%. The z-score in test [3] (setting [10]) is -1.24; in test [3] (setting [11]) it was 0.121; in test [3] (setting [12]), -0.702. For the same compound, the fluorescence slope in [5] was -0.472 (inactive); in test [7], 0.00485 (inactive). Besides, in test [6], the NADPH fluorescence slope was -1.9e-05 (inactive). In addition, the compound was called inactive in test [8].

Turning to `CCCCCSc1nc(N2CCOCC2)c2c(c1C#N)CC(C)(C)OC2`, the cell count in test [1] was 527. Moreover, the inhibition in test [1] is -4.1% (inactive); in [2], 47.4% (inactive); in [4], -11.4% (inactive); in test [9], 16.6% (inactive). In addition, the nuclei count in test [2] was found to be 82.5%. The results for the z-score in test [3] (setting [10]), in test [3] (setting [11]) and in test [3] (setting [12]) were -0.00236, 0.148 and -1.7, respectively. In addition, the fluorescence slope was -0.426 (inactive) in test [5] and 0.00771 (inactive) in [7]. Moreover, the NADPH fluorescence slope in [6] was 1.5e-05 (inactive). Also, the outcome in test [8] was inactive.

On to `COC(=O)CSc1nnc(C)c(=O)[nH]1`, for which, in [1], the cell count is 609. Also, the inhibition in [1] is -15.3% (inactive); in test [2] it was -317% (inactive); in test [4], -7.86% (inactive); in test [9], -3.96% (inactive). Also, the nuclei count in test [2] worked out at 138%. The z-score in test [3] (setting [10]) is 0.155; in test [3] (setting [11]), 1.52; in [3] (setting [12]), -3.1. Also, the fluorescence slope in test [5] is -0.484 (inactive); in test [7], 0.00545 (inactive). For the same compound, the NADPH fluorescence slope in test [6] is -7.4e-05 (inactive). The compound was classed as inactive in [8].

On to `O=C(Nc1ccc(N2CCN(C(=O)c3ccccc3)CC2)c(Cl)c1)c1ccc(Br)o1`, for which the cell count in test [1] was determined as 435. For the same compound, the inhibition in [1] is -6.8% (inactive); in [2] it was -72.9% (inactive); in [4], -7.28% (inactive); in test [9], 117% (active). Further, the nuclei count in test [2] was 143%. Besides, the z-score was -0.73 in [3] (setting [10]), 0.543 in [3] (setting [11]) and -0.883 in test [3] (setting [12]). Besides, the fluorescence slope is -0.431 (inactive) in test [5] and 0.00435 (inactive) in [7]. The NADPH fluorescence slope in test [6] was -2.9e-05 (inactive). For the same compound, the compound was classed as inactive in [8].

For the compound `CN(C)c1nc(OCCNC(=O)Nc2ccccc2)nc(N(C)C)n1`, in test [1], the cell count stood at 519. The inhibition in test [1] is -7.6% (inactive); in test [2], -47.8% (inactive); in test [4], 5.42% (inactive); in test [9], 36.3% (inactive). In test [2], this compound came in with a nuclei count of 104%. Further, the values for the z-score in [3] (setting [10]), in [3] (setting [11]) and in test [3] (setting [12]) were 0.724, -0.537 and -0.187, respectively. Further, the fluorescence slope in test [5] was -0.522 (inactive); in [7], 0.00455 (inactive). The NADPH fluorescence slope in test [6] is 5.3e-05 (inactive). In addition, in [8], the result was inactive.
